LEDGF integ inh = blocks HIV-1 LEDGF/p75-dependent DNA integration; TR-FRET IN-LEDGF/p75 DNA integration, Eu/Cy5; inhibition, % at 3.7 µM; actives 0.64% (n = 370,000); AID 743269;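 active = inhibition above the screen-wide mean plus 3 SD, cut at about 13% in these data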;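 also: signal is the Cy5 over europium emission ratio at 671 and 618 nm; 0% = plate median of compound wells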
MBD2 DNA inh = blocks human MBD2 binding to methylated DNA. inhibition, % at 4.4 µM. TR-FRET, MBD2 binding to methylated oligonucleotide. actives 0.31% (n = 370,000). AID 686964; in the data active = inhibition above about 13%
Target sequence (Q9UBB5 whole entry, looked up): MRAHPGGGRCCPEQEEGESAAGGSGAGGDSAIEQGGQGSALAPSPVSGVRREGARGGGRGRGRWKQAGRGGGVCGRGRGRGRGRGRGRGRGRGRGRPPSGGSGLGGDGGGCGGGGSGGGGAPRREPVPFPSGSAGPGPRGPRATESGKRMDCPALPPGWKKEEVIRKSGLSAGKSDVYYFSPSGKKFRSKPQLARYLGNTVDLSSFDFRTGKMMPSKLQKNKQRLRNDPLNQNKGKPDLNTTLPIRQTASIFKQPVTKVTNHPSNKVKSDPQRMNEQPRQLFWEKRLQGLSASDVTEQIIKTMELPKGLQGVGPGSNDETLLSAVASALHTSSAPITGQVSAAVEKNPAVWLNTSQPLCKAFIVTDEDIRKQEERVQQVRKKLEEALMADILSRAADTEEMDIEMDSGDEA
TDP2 absorb = blocks human TDP2 phosphodiesterase activity; AID 720702; actives 0.34% (n = 370,000); inhibition, % at 12.8 µM; recombinant TDP2, T5PNP hydrolysis, p-nitrophenol absorbance 415 nm; O95551;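 active = inhibition above the mean of all tested compounds plus 3 SD, set per campaign, cut at about 25% in these data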;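 also: 0% = DMSO with enzyme and 100% = buffer with substrate but no TDP2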
Target sequence (O95551 whole entry, looked up): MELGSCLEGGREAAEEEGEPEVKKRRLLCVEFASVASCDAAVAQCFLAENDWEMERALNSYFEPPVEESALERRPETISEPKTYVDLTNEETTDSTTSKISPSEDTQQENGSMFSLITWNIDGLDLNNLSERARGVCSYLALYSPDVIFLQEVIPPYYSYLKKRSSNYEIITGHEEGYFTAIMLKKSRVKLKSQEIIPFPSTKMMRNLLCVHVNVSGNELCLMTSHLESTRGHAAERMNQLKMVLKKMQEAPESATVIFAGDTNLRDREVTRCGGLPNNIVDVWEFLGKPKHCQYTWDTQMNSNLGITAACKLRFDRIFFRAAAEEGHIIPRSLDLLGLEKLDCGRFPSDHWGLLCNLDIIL
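System – recombinant human TDP2 · Amount – 120 nM TDP2 per well · Buffer or medium – Mg2+-containing Tris-HCl buffer, pH 7.5 · Reagent – T5PNP substrate, 5 mM · Dosing – 12.8 µM single point, 1% DMSO · Incubation – 2 h at 37 °C · Measured by – epi absorbance · Read-out basis – percent inhibition · Benchmarks – high control without enzyme, low control DMSO plus TDP2 · Repeats – singlicate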
UHRF1 binding = UHRF1 methyl-DNA binding inhibition; Q96T88; UHRF1 binding to methylated oligo, TR-FRET; inhibition, % at 4.4 µM; actives 0.75% (n = 370,000); AID 687016; in the data active = inhibition above about 21%;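 also: UHRF1 SRA domain binding a hemimethylated CpG hairpin DNA probe; 0% = median of test compound wells and 100% = reference inhibitor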
TDP2 inh conf = confirmation of human TDP2 inhibitors | shares compounds with TDP2 absorb | recombinant human TDP2, absorbance read-out | inhibition, % at 12.8 µM | actives 22% (n = 1,100) | AID 743263; in the data active = inhibition above about 25%;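 also: 0% = vehicle with enzyme and 100% = no enzyme buffer only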
IN multimer act = counter-screen for LEDGF/p75 integration inhibitors: HIV-1 integrase multimerization activators | TR-FRET HIV-1 integrase multimerization, biochemical | actives 17% (n = 2,000) | activation, % at 7.7 µM | shares compounds with LEDGF integ inh; in the data active = activation above about 8.9%
TR-FRET interf = counter-screen for LEDGF/p75 integration inhibitors: TR-FRET optical interference. shares compounds with LEDGF integ inh. inhibition, % at 7.7 µM. 2,000 tested, under 10 active. AID 1053135. TR-FRET optical interference counterscreen, HIV-1 IN multimerization;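 active = inhibition above the mean over all tested compounds plus 3 SD, which no compound reached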;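 also: 0% = integrase with antibodies and DMSO and 100% = antibodies without integrase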
LEDGF integ conf = LEDGF/p75-dependent HIV-1 integration inhibition, confirmation. shares compounds with LEDGF integ inh. TR-FRET LEDGF/p75-dependent HIV-1 integration, biochemical. inhibition, % at 3.7 µM. actives 36% (n = 2,000); in the data active = inhibition above about 14%
Numbers without * were called inactive; . = not tested or not shown. A selection: hits, their analogues and other compounds. The true share with any hit is near 1.6%.

SMILES | LEDGF integ inh | MBD2 DNA inh | TDP2 absorb | UHRF1 binding | IN multimer act | TR-FRET interf | LEDGF integ conf | others
COc1cc(C2c3cc4c(cc3CC3COC(=O)C32)OCO4)cc(OC)c1OC (stereo unspecified) | -3.3 | 2.7 | 3.9 | -1.0 | . | . | .
CCC(CO)NC(=O)C1C=C2c3cccc4[nH]cc(c34)CC2N(C)C1 (stereo unspecified) | 21.3* | 3.7 | 10.7 | 9.8 | 0.1 | -0.6 | 4.8
CCOc1ccc(-n2c(CC)nc3ccccc3c2=O)cc1 | 39.1* | 7.6 | 1.8 | 0.1 | -0.9 | 4.5 | 1.0
Cc1cc(N2CCOCC2)ccc1/C=C1\C(=O)NC(=O)N(c2ccccc2)C1=O | 2.8 | 1.5 | 6.1 | 0.4 | . | . | .
Cc1ccc(OCCn2cccc2/C=C2/C(=O)NC(=O)N(Cc3ccco3)C2=O)cc1 | 57.8* | 11.5 | 19.7 | 63.7* | -2.1 | 10.5 | 36.9*
Oc1ccc(C[C@H]2NCCc3cc(O)c(O)cc32)cc1O | 55.2* | 7.9 | -3.6 | 30.1* | 18.0* | -64.1 | 29.9*
CCN(CC)c1ccc(N=Cc2c(O)n(-c3cc(OC)ccc3OC)c(=O)[nH]c2=O)cc1 | 15.9* | -0.5 | 7.9 | -3.3 | 3.2 | -11.7 | 3.5
CCc1ccc(N2C(=O)NC(=O)/C(=C\c3cccn3CCOc3ccc(C(C)C)cc3)C2=O)cc1 | -1.0 | 3.6 | 7.8 | -2.8 | . | . | .
CO[C@H]1C=C2CCN(C)[C@H]2C2c3cc4c(cc3C(=O)O[C@@H]21)OCO4 (stereo partly specified) | 2.2 | 7.8 | -8.1 | 3.9 | . | . | .
Cc1ccc(N2C(=O)NC(=O)/C(=C\c3ccoc3)C2=O)cc1 | 10.8 | 2.2 | -8.3 | 1.8 | . | . | .
CCN(CC)c1ccc(CN(C)CCc2ccc(OC)c(OC)c2)cc1 | 1.7 | -1.6 | 5.2 | -3.6 | . | . | .
CC[C@@H](CO)NC(=O)[C@@H]1C=C2c3cccc4[nH]cc(c34)C[C@H]2N(C)C1 | 14.1* | 0.2 | 9.2 | 10.6 | -0.3 | 1.2 | 16.7*
COc1cc(C2c3cc(O)c(OC)cc3CC3C(=O)OCC32)ccc1O (stereo unspecified) | 13.9* | 1.3 | 6.4 | 0.5 | -1.3 | 6.4 | -4.5
O=c1[nH]c(=O)n(Cc2ccco2)c(O)c1/C=N/N1CCCCCC1 | 1.1 | -4.2 | 0.1 | -1.3 | . | . | .
CCn1ccnc1CN1CCCC(C(=O)c2ccc(OC)cc2OC)C1 (stereo unspecified) | -2.9 | 0.5 | 5.8 | 6.3 | . | . | .
Cc1cccc(C)c1OC(=O)Cc1ccccc1 | -2.5 | -4.2 | 2.7 | -0.4 | . | . | .
O=c1cccc2n1CC1CC2CN(C(c2cccc(F)c2)c2sc3ncnn3c2O)C1 (stereo unspecified) | 16.6* | -5.3 | -2.6 | -1.6 | -0.5 | 2.4 | 0.6
Cc1cc(/C=C2\C(=O)NC(=O)N(Cc3ccco3)C2=O)c(C)n1-c1ccc(O)cc1 | 53.2* | 12.2 | -0.3 | 35.9* | 3.5 | -12.6 | 20.8*
CCN(CC)CCN=Cc1c(O)n(Cc2ccccc2)c(=O)[nH]c1=O | -0.3 | 2.0 | 9.8 | -3.2 | . | . | .
COCCCn1c(N)c(C(=O)OCCOC)c2nc3ccccc3nc21 | 27.8* | -0.5 | 50.2* | 5.3 | 7.8 | -29.4 | 1.1 | TDP2 inh conf=11.2
C[C@H](NC(=O)N1C[C@H]2C[C@@H](C1)c1cccc(=O)n1C2)C(=O)Nc1cccc(F)c1 | -0.7 | -1.5 | 5.6 | 1.5 | . | . | .
Cc1ccc(-n2c(C)cc(/C=C3/C(=O)NC(=O)N(C)C3=O)c2C)cc1 | 2.7 | -2.1 | 7.4 | -0.7 | . | . | .
COc1ccc(-n2c(O)c(C(C)=NCCN3CCNCC3)c(=O)[nH]c2=O)cc1 | 17.4* | 2.8 | -3.1 | 5.8 | -0.4 | 2.2 | 3.3
CCN(CC)C(=O)N[C@H]1C[C@@H]2c3cccc4[nH]cc(c34)C[C@H]2N(C)C1 | 0.7 | -7.3 | 2.0 | -6.1 | . | . | .
O=C(c1cc(-c2ccc(Cl)cc2)n(-c2ccc(Cl)cc2Cl)n1)N1CCOCC1 | 26.2* | 3.2 | -0.7 | 2.7 | 0.5 | -2.4 | -7.8
SMILES | LEDGF integ inh | MBD2 DNA inh | TDP2 absorb | UHRF1 binding | IN multimer act | TR-FRET interf | LEDGF integ conf | others
CN(C)c1ccc(/C=C/C=C2/C(=O)NC(=O)N(c3ccccc3)C2=O)cc1 | 2.1 | -9.7 | 12.8 | -2.3 | . | . | .
CN1C(=O)C(C2CCCCC2)C(=O)N(C)C1=O | 54.7* | 1.4 | -2.6 | 0.2 | 0.9 | -4.3 | -1.1
O=C1NC(=S)NC(=O)C1C1CCCCC1 | -1.8 | -3.1 | 6.7 | -4.0 | . | . | .
Cc1cccc(N2C(=O)NC(=O)/C(=C\C=C\c3ccco3)C2=O)c1 | 31.2* | 4.8 | -1.1 | 11.3 | 0.4 | -1.9 | 27.8*
O=C(OCc1ccccc1)N1CCC2CC1c1cc(N3Cc4ccccc4-n4nncc4C3)ccc12 (stereo unspecified) | 26.1* | 3.9 | 7.6 | 6.3 | 1.7 | -6.1 | 11.9
Cc1ccc(N2C(=O)NC(=O)/C(=C\c3cc(C)n(-c4cc(C(=O)O)cc(C(=O)O)c4)c3C)C2=O)cc1 | 35.8* | -1.0 | -8.3 | 25.7* | 2.4 | -8.5 | 10.9
CCN(CC)C(=O)Cn1cc(/C=C2\C(=O)NC(=O)N(c3ccccc3F)C2=O)c2ccccc21 | 18.1* | 1.9 | -2.4 | -0.4 | 1.5 | -5.6 | 4.7
Cc1ccc(C)c(Cn2c(C(=O)O)c(C=O)c3ccccc32)c1 | 8.6 | 0.6 | -15.2 | 0.9 | . | . | .
CN1C(=O)C(=Cc2cn(CC#N)c3ccccc23)C(=O)N(C)C1=O | 15.8* | -1.1 | -2.1 | 1.6 | 0.2 | -0.9 | -4.7
Cc1cccc(N2C(=O)/C(=C/c3ccc(CN(CCC#N)S(C)(=O)=O)o3)C(=O)NC2=S)c1 | 25.2* | -1.5 | -8.0 | 6.9 | 0.9 | -4.4 | 36.0*
CCCc1c(C)nc(-c2ccc(C)cc2)nc1OC(=O)N(C)C | -2.8 | -3.9 | -4.3 | -2.3 | . | . | .
Cc1ccc(N2C(=O)NC(=O)/C(=C\c3cc(C)n(-c4ccc(C(=O)O)cc4)c3C)C2=O)cc1 | 2.2 | 0.3 | 6.4 | -2.5 | . | . | .
Cc1cc(/C=C2\C(=O)NC(=O)N(c3ccc(F)cc3)C2=O)c(C)n1-c1ccc(C(=O)O)cc1 | 3.9 | -0.1 | 3.2 | -1.2 | . | . | .
CC1(C)NC(=S)C(C)(C)N1N=O | 1.0 | -1.7 | -9.9 | -1.5 | . | . | .
COc1ccc(P2(=O)Nc3ccccc3N2)cc1 | 2.3 | 1.7 | 1.7 | -0.6 | . | . | .
Cc1ccc(N2C(=O)NC(=O)/C(=C\C=C\c3ccco3)C2=O)cc1 | 40.6* | 2.0 | -7.0 | 7.5 | -0.1 | 0.8 | 33.1*
Clc1ccc(C2N3CCCN23)c(Cl)c1 (stereo unspecified) | 4.2 | 2.8 | -0.4 | 10.4 | . | . | .
CN(C)CCN=Cc1c(O)n(Cc2ccco2)c(=O)[nH]c1=O | -0.8 | 0.2 | -4.3 | 3.3 | . | . | .

Source: PubChem BioAssay
